Measured values taken from ChEMBL document CHEMBL1125866, “Aldophosphamide acetal diacetate and structural analogues: synthesis and cytotoxicity studies” (J Med Chem, 1991).

Tests used:
L1210 = experiment: Concentration required to reduce the viability of L1210 cells by 50% after 1-h incubation at 37 degrees C; format: functional, cell-based; settings: Mus musculus, L1210, 1 h
Method in brief: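 Exposed to at least seven drug concentrations (0.1–300 μM) for 1 h at 37 °C, washed, regrown drug-free 72 h. MTT reduction read at 570 nm. IC50 from concentration–viability plot, average of duplicates.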

carboxylate esterase = experiment: Half-life in […] at pH 7.4(37 degrees C) in the presence of pig Liver Carboxylate Esterase; format: ADME, Sus scrofa; settings: pig liver carboxylate esterase in phosphate buffer
Method in brief: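 Acetal at 100 μM in 0.05 M phosphate buffer, pH 7.4, at 37 °C with pig liver carboxylate esterase, 2 units per μmol substrate (1 unit hydrolyses 1.0 μmol ethyl butyrate/min at pH 8.0, 25 °C). Samples vortexed, centrifuged, supernatant analysed by C-18 HPLC, UV 220 nm. Half-life by least-squares regression, pseudo-first-order.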

[1] = Half-life in […] Phosphate buffer at pH 7.4(37 degrees C); format: ADME
Method in brief: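 Acetal at 100 μM in 0.05 M phosphate buffer, pH 7.4, shaken at 37 °C without enzyme. Aliquots taken at intervals (typically 2–50 h) and parent drug measured by reverse-phase C-18 HPLC with UV detection at 220 nm. Half-life from linear least-squares regression of pseudo-first-order decay.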

Row | SMILES | IC50 (L1210) | half-life (carboxylate esterase) | half-life [1]
1 | C=CC=O [ACROLEIN] | 48 µM |  | 
2 | O=P1(N(CCCl)CCCl)NC(OO)CCO1 (configuration not stated) [PERFOSFAMIDE] | 90 µM |  | 
3 | CC(=O)OC(CCOP(N)(=O)N(CCCl)CCCl)OC(C)=O.O=S(=O)(O)CCS (configuration not stated) | 0.9 µM |  | 
4 | O=S(=O)(O)CCS [MESNA] | > 200 µM |  | 
5 | CC(=O)OC(CCOP(N)(=O)N(CCCl)CCCl)OC(C)=O (configuration not stated) | 0.9 µM | 36 s | 38 h
6 | O=P1(N(CCCl)CCCl)NCCCO1 (configuration not stated) [CYCLOPHOSPHAMIDE ANHYDROUS] | > 300 µM |  | 
7 | CC(=O)OC(CCOP(=O)(N(C)C)N(CCCl)CCCl)OC(C)=O (configuration not stated) | > 245 µM | 36 s | 36 h
8 | O=P1(N(CCCl)CCCl)NC(OO)CCO1.O=S(=O)(O)CCS (configuration not stated) | 90 µM |  | 
9 | C=CC=O.O=S(=O)(O)CCS | 168 µM |  | 
10 | CCNP(=O)(OCCC(OC(C)=O)OC(C)=O)N(CCCl)CCCl (configuration not stated) | 29 µM | 42 s | 40 h
11 | CNP(=O)(OCCC(OC(C)=O)OC(C)=O)N(CCCl)CCCl (configuration not stated) | 38 µM | 42 s | 42 h
12 | CCN(CC)P(=O)(OCCC(OC(C)=O)OC(C)=O)N(CCCl)CCCl (configuration not stated) | 78 µM | 40 s | 37 h
